How the values were obtained:
[1] = tested on: MCF7; assay: Cytotoxicity against human MCF7 cells assessed as cell growth at 10 uM after 48 hrs by SRB assay relative to control; assay type: functional; settings: MCF7, 48 h, read-out: Activity
Procedure, shortened: (§1)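 First-stage NCI-60 screen by the NCI Developmental Therapeutics Program. Each compound was tested once at a single concentration of 10 μM against the 60-cell-line panel. Growth percentage was reported for each cell line.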

[2] = tested on: K562; assay: Cytotoxicity against human K562 cells assessed as cell growth at 10 uM after 48 hrs by SRB assay relative to control; assay type: functional; settings: K562, 48 h, read-out: Activity; procedure, shortened: as §1
[3] = tested on: HOP-92; assay: Cytotoxicity against human HOP92 cells assessed as cell growth at 10 uM after 48 hrs by SRB assay relative to control; assay type: functional; settings: HOP-92, 48 h, read-out: Activity; procedure, shortened: as §1
[4] = tested on: NCI-H226; assay: Cytotoxicity against human NCI-H226 cells assessed as cell growth at 10 uM after 48 hrs by SRB assay relative to control; assay type: functional; settings: NCI-H226, 48 h, read-out: Activity
Procedure, shortened: (§2)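 First-stage NCI DTP one-dose screen against the 60 human tumour cell line panel. Compounds were tested at a single 10 μM level, and results are given as growth percentage.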

[5] = tested on: RPMI-8226; assay: Cytotoxicity against human RPMI8226 cells assessed as cell growth at 10 uM after 48 hrs by SRB assay relative to control; assay type: functional; settings: RPMI-8226, 48 h, read-out: Activity; procedure, shortened: as §2
[6] = tested on: DU-145; assay: Cytotoxicity against human DU145 cells after 72 hrs by MTT assay; assay type: functional, cell-based; settings: DU-145, 72 h
Procedure, shortened: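 DU-145 cells grown in RPMI-1640 with 5% heat-inactivated fetal calf serum at 37 °C, 5% CO2. About 2×10^3 cells per well were seeded and incubated for 24 h. Compounds were dissolved in DMSO freshly and diluted into medium (vehicle 0.1% DMSO), then cells were exposed for 72 h. MTT was added for 3 h at 37 °C and absorbance read at 570 nm.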

[7] = tested on: UACC-257; assay: Cytotoxicity against human UACC257 cells assessed as cell growth at 10 uM after 48 hrs by SRB assay relative to control; assay type: functional; settings: UACC-257, 48 h, read-out: Activity
Procedure, shortened: (§3)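 NCI-60 one-dose screen run by NCI DTP: each cell line exposed to a single 10 µM dose, and percentage growth recorded against untreated growth.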

[8] = tested on: SF-539; assay: Cytotoxicity against human SF539 cells assessed as cell growth at 10 uM after 48 hrs by SRB assay relative to control; assay type: functional; settings: SF-539, 48 h, read-out: Activity; procedure, shortened: as §2
[9] = tested on: SR; assay: Cytotoxicity against human SR cells assessed as cell growth at 10 uM after 48 hrs by SRB assay relative to control; assay type: functional; settings: read-out: Activity; procedure, shortened: as §3
[10] = tested on: A498; assay: Cytotoxicity against human A498 cells assessed as cell growth at 10 uM after 48 hrs by SRB assay relative to control; assay type: functional; settings: A498, 48 h, read-out: Activity; procedure, shortened: as §1
[11] = tested on: SK-OV-3; assay: Cytotoxicity against human SKOV3 cells assessed as cell growth at 10 uM after 48 hrs by SRB assay relative to control; assay type: functional; settings: SK-OV-3, 48 h, read-out: Activity; procedure, shortened: as §2
[12] = tested on: HOP-62; assay: Cytotoxicity against human HOP62 cells assessed as cell growth at 10 uM after 48 hrs by SRB assay relative to control; assay type: functional; settings: HOP-62, 48 h, read-out: Activity; procedure, shortened: as §1
[13] = tested on: OVCAR-8; assay: Cytotoxicity against human OVCAR8 cells assessed as cell growth at 10 uM after 48 hrs by SRB assay relative to control; assay type: functional; settings: OVCAR-8, 48 h, read-out: Activity; procedure, shortened: as §2
[14] = tested on: PC-3; assay: Cytotoxicity against human PC3 cells after 48 hrs by SRB assay; assay type: functional, cell-based; settings: PC-3, 48 h
Procedure, shortened: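 Second-stage NCI-60 panel run by the NCI Developmental Therapeutics Program, covering nine tumour subpanels. Five concentrations were tested: 0.01, 0.1, 1, 10 and 100 μM. Percentage growth at each level was plotted against log10 drug concentration. GI50, TGI and LC50 were read from these dose-response curves. Subpanel MID values were divided into the full-panel MID to give selectivity ratios.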

[15] = tested on: U-251; assay: Cytotoxicity against human U251 cells assessed as cell growth at 10 uM after 48 hrs by SRB assay relative to control; assay type: functional; settings: U-251, 48 h, read-out: Activity; procedure, shortened: as §3
[16] = tested on: UO-31; assay: Cytotoxicity against human UO31 cells assessed as cell growth at 10 uM after 48 hrs by SRB assay relative to control; assay type: functional; settings: UO-31, 48 h, read-out: Activity; procedure, shortened: as §3
[17] = tested on: HCC 2998; assay: Cytotoxicity against human HCC2998 cells assessed as cell growth at 10 uM after 48 hrs by SRB assay relative to control; assay type: functional; settings: HCC 2998, 48 h, read-out: Activity; procedure, shortened: as §1
[18] = tested on: DU-145; assay: Cytotoxicity against human DU145 cells assessed as cell growth at 10 uM after 48 hrs by SRB assay relative to control; assay type: functional; settings: DU-145, 48 h, read-out: Activity; procedure, shortened: as §1
[19] = tested on: PC-3; assay: Cytotoxicity against human PC3 cells assessed as cell growth at 10 uM after 48 hrs by SRB assay relative to control; assay type: functional; settings: PC-3, 48 h, read-out: Activity; procedure, shortened: as §2
[20] = tested on: NCI-H23; assay: Cytotoxicity against human NCI-H23 cells assessed as cell growth at 10 uM after 48 hrs by SRB assay relative to control; assay type: functional; settings: NCI-H23, 48 h, read-out: Activity; procedure, shortened: as §2
[21] = tested on: SNB-19; assay: Cytotoxicity against human SNB19 cells assessed as cell growth at 10 uM after 48 hrs by SRB assay relative to control; assay type: functional; settings: SNB-19, 48 h, read-out: Activity; procedure, shortened: as §3
[22] = tested on: KM12; assay: Cytotoxicity against human KM12 cells assessed as cell growth at 10 uM after 48 hrs by SRB assay relative to control; assay type: functional; settings: KM12, 48 h, read-out: Activity; procedure, shortened: as §1
[23] = tested on: M14; assay: Cytotoxicity against human M14 cells assessed as cell growth at 10 uM after 48 hrs by SRB assay relative to control; assay type: functional; settings: M14, 48 h, read-out: Activity; procedure, shortened: as §1
[24] = tested on: SN12C; assay: Cytotoxicity against human SN12C cells assessed as cell growth at 10 uM after 48 hrs by SRB assay relative to control; assay type: functional; settings: read-out: Activity; procedure, shortened: as §2
[25] = tested on: NCI-H522; assay: Cytotoxicity against human NCI-H522 cells assessed as cell growth at 10 uM after 48 hrs by SRB assay relative to control; assay type: functional; settings: NCI-H522, 48 h, read-out: Activity; procedure, shortened: as §2
[26] = tested on: SK-MEL-28; assay: Cytotoxicity against human SK-MEL-28 cells assessed as cell growth at 10 uM after 48 hrs by SRB assay relative to control; assay type: functional; settings: SK-MEL-28, 48 h, read-out: Activity; procedure, shortened: as §2
[27] = tested on: MDA-MB-435; assay: Cytotoxicity against human MDA-MB-435 cells assessed as cell growth at 10 uM after 48 hrs by SRB assay relative to control; assay type: functional; settings: MDA-MB-435, 48 h, read-out: Activity; procedure, shortened: as §2
[28] = tested on: HCT-116; assay: Cytotoxicity against human HCT116 cells assessed as cell growth at 10 uM after 48 hrs by SRB assay relative to control; assay type: functional; settings: HCT-116, 48 h, read-out: Activity; procedure, shortened: as §1
[29] = tested on: A549; assay: Cytotoxicity against human A549 cells assessed as cell growth at 10 uM after 48 hrs by SRB assay relative to control; assay type: functional; settings: A549, 48 h, read-out: Activity; procedure, shortened: as §1
[30] = tested on: BT-549; assay: Cytotoxicity against human BT549 cells assessed as cell growth at 10 uM after 48 hrs by SRB assay relative to control; assay type: functional; settings: BT-549, 48 h, read-out: Activity; procedure, shortened: as §1

SMILES | growth at 10 µM [1] [%] | growth at 10 µM [2] [%] | growth at 10 µM [3] [%] | growth at 10 µM [4] [%] | growth at 10 µM [5] [%] | IC50 [6] [µM] | growth at 10 µM [7] [%] | growth at 10 µM [8] [%] | growth at 10 µM [9] [%] | growth at 10 µM [10] [%] | growth at 10 µM [11] [%] | growth at 10 µM [12] [%] | growth at 10 µM [13] [%] | IC50 [14] [µM] | growth at 10 µM [15] [%] | growth at 10 µM [16] [%] | growth at 10 µM [17] [%] | growth at 10 µM [18] [%] | growth at 10 µM [19] [%] | growth at 10 µM [20] [%] | further results
Cc1cc(C)cc(Sc2cc3c(c4nsnc24)C(=O)c2ccccc2C3=O)c1 | 75.8 | 75.6 | 93.5 | 88 | 89.1 | > 15 | 116 | 94.9 | 78.4 | 93.6 | 97.5 | 91 | 92.2 | > 15 | 108 | 69.1 | 109 | 122 | 81.3 | 90.4 | growth at 10 µM [21]: 107%; growth at 10 µM [22]: 105%; growth at 10 µM [23]: 100%; growth at 10 µM [24]: 105%; growth at 10 µM [25]: 106%; growth at 10 µM [26]: 112%; growth at 10 µM [27]: 105%; growth at 10 µM [28]: 92.3%; growth at 10 µM [29]: 107%; growth at 10 µM [30]: 95.1%
O=C1c2ccccc2C(=O)c2c1cc(Sc1ccccc1Br)c1nsnc21 | -6.39 | 29.7 | 37.6 | 92.1 | 9.4 | 9.58 | 4.75 | -5.66 | 2.94 | 24.2 | 66.7 | 4.88 | 2.47 | 5.76 | 11.5 | 56.1 | 78.4 | 50.6 | 4.23 | 18 | growth at 10 µM [21]: 71.4%; growth at 10 µM [22]: 57.9%; growth at 10 µM [23]: 59.5%; growth at 10 µM [24]: 22.6%; growth at 10 µM [25]: 30.8%; growth at 10 µM [26]: 64.7%; growth at 10 µM [27]: -73%; growth at 10 µM [28]: 16.6%; growth at 10 µM [29]: 95.4%; growth at 10 µM [30]: 52.2%
O=C1c2ccccc2C(=O)c2c1cc(Sc1ccc(Cl)cc1)c1nsnc21 | 86.1 | 94.9 | 94.8 | 104 | 90.2 | > 15 | 95.5 | 107 | 111 | 93 | 109 | 102 | 88.6 | > 15 | 104 | 79.5 | 107 | 117 | 86.9 | 100 | growth at 10 µM [21]: 105%; growth at 10 µM [22]: 102%; growth at 10 µM [23]: 105%; growth at 10 µM [24]: 87%; growth at 10 µM [25]: 93.4%; growth at 10 µM [26]: 130%; growth at 10 µM [27]: 107%; growth at 10 µM [28]: 98.2%; growth at 10 µM [29]: 104%; growth at 10 µM [30]: 98.9%

Reference: ChEMBL document CHEMBL3621107, “Ring fusion strategy for synthesis and lead optimization of sulfur-substituted anthra[1,2-c][1,2,5]thiadiazole-6,11-dione derivatives as promising scaffold of antitumor agents” (Eur J Med Chem, 2015)
